Data set [1] in a line: folding enthalpy; higher = less favourable; fluorescence melt of hairpins on a sequencing array, two-state fit. Conditions: sodium 0.088 M. An outline of the steps: (§1)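 Hairpins were imaged by Cy3 fluorescence on a sequenced MiSeq flow cell with annealed Cy3 and quencher oligos, in 50 mM Na-HEPES pH 8.0, 25 mM NaCl, in 2.5 °C steps up to 60 °C. Bootstrapped two-state fits of normalised signals gave melting temperature and folding enthalpy. Four replicates were combined by inverse variance, and fitted temperatures were raised by 9.35 °C to match UV melts.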

A short description of data set [2]: melting temperature; fluorescence melt of hairpins on a sequencing array, two-state fit, raised by 9.35 °C to match UV melts. The following applies: sodium 0.088 M. An outline of the steps: as §1

As for GCGATTGTTCGC ((((....)))), the folding enthalpy in data set [1] was -24.5 kcal/mol. Further, the Tm in data set [2] turned out to be 51.6 °C.
GCGCAAGGAAACCTGCAC (.(((.(....).))).): the folding enthalpy in data set [1] was -17 kcal/mol. Further, the Tm in data set [2] is 29.3 °C.
Consider GCGCAAGGAAACCTGCGC (((((.(....).))))), for which, in data set [1], the folding enthalpy was -41.7 kcal/mol. Further, the Tm in data set [2] was determined as 62.4 °C.
The corresponding values for GCGCAAGGAAACTCACGC (((..((....))..))) are -15 kcal/mol and 28.4 °C.
The matching figures for GCGCAAGGAAACTCGCAC (.((.((....)).)).): -13.1 kcal/mol and 27.2 °C.
The matching figures for GCGCAAGGAAACTTACGC (((.(((....))).))): -30.6 kcal/mol and 46 °C.
Consider GCGCACCCGAAAGGGCGC (((..(((....)))))), for which, in data set [1], the folding enthalpy is -20.5 kcal/mol. The Tm in data set [2] was found to be 67 °C.
The corresponding values for GCGCACGAAAGTGCACGC ((((((....)))..))) are -14.6 kcal/mol and 61.1 °C.
Consider GCGCACGAAAGTGGTCGC ((((((....)))..))), for which, in data set [1], the folding enthalpy was -13.8 kcal/mol. For the same sequence, the Tm in data set [2] is 53.4 °C.
The matching figures for GCGCACGGAAACACGCGC ((((..(....)..)))): -32.9 kcal/mol and 51.6 °C.
The matching figures for GCGCACGGAAACGCACGC (((..((....))..))): -31.2 kcal/mol and 42.2 °C.
The corresponding values for GCGCACGGAAACGTGTGC ((.((((....)))).)) are -41 kcal/mol and 67.7 °C.
As to GCGCAGACGAAAGTCCGC (((..(((....)))))), in data set [1], the folding enthalpy is -25 kcal/mol. Further, in data set [2], the Tm was determined as 52.4 °C.
The corresponding values for GCGCAGCGAAAGCAGAGC ((.(.((....)).).)) are -15.7 kcal/mol and 54.6 °C.
As to GCGCAGCGAAAGCTAAGC ((..(((....)))..)), the folding enthalpy in data set [1] is -17.7 kcal/mol. For the same sequence, the Tm in data set [2] was found to be 58.4 °C.
For GCGCAGCGAAAGCTACGC (((.(((....))).))), the folding enthalpy in data set [1] was -35 kcal/mol. Besides, in data set [2], the Tm is 53.5 °C.
The matching figures for GCGCAGTCGAAAGACCGC (((..(((....)))))): -26.1 kcal/mol and 52.8 °C.
The corresponding values for GCGCATACGAAAGTACGC (((..(((....)))))) are -22.7 kcal/mol and 44.9 °C.
In the case of GCGCATCGAAAGATTCGC (((.(((....))).))), in data set [1], the folding enthalpy is -38.9 kcal/mol. Moreover, the Tm in data set [2] was determined as 52.2 °C.
The matching figures for GCGCATTCGAAAGAACGC (((..(((....)))))): -18.8 kcal/mol and 41.4 °C.
The matching figures for GCGCCAACGAAAGTTCGC (((..(((....)))))): -24.3 kcal/mol and 43.5 °C.
Regarding GCGCCACGAAAGTGCCGC (((.(((....))).))), the folding enthalpy in data set [1] is -26.9 kcal/mol. Moreover, the Tm in data set [2] worked out at 56.3 °C.
The corresponding values for GCGCCCCGAAAGGGTCGC (((.(((....))).))) are -45.8 kcal/mol and 68 °C.
In the case of GCGCCCGAAAGGGGACGC ((((((....)))..))), in data set [1], the folding enthalpy was -19.6 kcal/mol. For the same sequence, in data set [2], the Tm is 62.2 °C.
With GCGCCCGGAAACGGACGC (((.(((....))).))), the folding enthalpy in data set [1] was -47 kcal/mol. The Tm in data set [2] was determined as 66.1 °C.
The corresponding values for GCGCCCGTGCGC ((((....)))) are -10.3 kcal/mol and 66.5 °C.
The corresponding values for GCGCCGCGAAAGCACCGC (((..((....))..))) are -16.7 kcal/mol and 46.2 °C.
Regarding GCGCCGCGAAAGCTGAGC ((.(.((....)).).)), the folding enthalpy in data set [1] was -20 kcal/mol. Besides, in data set [2], the Tm was found to be 57.5 °C.
The matching figures for GCGCCGGGAAACCGACGC (((.(((....))).))): -46.8 kcal/mol and 60.9 °C.
The corresponding values for GCGCCTCGAAAGAGTCGC (((.(((....))).))) are -38.3 kcal/mol and 58.7 °C.
The matching figures for GCGCCTGGAAACAAGCGC ((((.((....)).)))): -41.6 kcal/mol and 52.8 °C.
With GCGCGACCGAAAGGTCGC (((..(((....)))))), the folding enthalpy in data set [1] is -5.08 kcal/mol. Also, the Tm in data set [2] was 68.5 °C.
With GCGCGAGGAAACCCACGC (((.(.(....).).))), in data set [1], the folding enthalpy was -20.3 kcal/mol. In addition, in data set [2], the Tm worked out at 40 °C.
Turning to GCGCGAGGAAACTCGCAC (.(((((....))))).), the folding enthalpy in data set [1] is -11.4 kcal/mol. In addition, the Tm in data set [2] stood at 49.4 °C.
The corresponding values for GCGCGAGGAAACTCGTGC ((.((((....)))).)) are -42.3 kcal/mol and 62.9 °C.
The corresponding values for GCGCGCGAAAGCGCTCGC ((((((....)))..))) are -10.5 kcal/mol and 59.4 °C.
For GCGCGCGAAAGCGGACGC ((((((....)))..))), the folding enthalpy in data set [1] is -16.5 kcal/mol. Besides, the Tm in data set [2] was 64.9 °C.
In the case of GCGCGGCGAAAGCAACGC (((..((....))..))), the folding enthalpy in data set [1] is -15.8 kcal/mol. Further, in data set [2], the Tm was determined as 60 °C.

These data come from the array DNA melting data of Ke et al. (doi:10.1101/2024.01.08.574731).
